Our source for the inhibition, Activity and IC50 values is ChEMBL document CHEMBL1828624, “Synthesis and antioxidant activity of oxazolyl/thiazolylsulfonylmethyl pyrazoles and isoxazoles” (Eur J Med Chem, 2011).

One may read the inhibition as how much of the control response was suppressed. As a reminder, the IC50 is the point on the concentration scale where inhibition reaches its midpoint.

In brackets after ≈: the same amount, converted by molar mass. Activity calls are given as the source filed them. The calls are words filed in the database; no cut-off is given here.

Common to all, as to type: functional
For test [1], the system named is Radical scavenging activity. Put plainly: Antioxidant activity assessed as DPPH free radical scavenging activity at 50 ug/ml after 30 mins by spectrophotometric analysis relative to control. The method in brief:
(§1)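 Compounds in methanol at […] were mixed with 0.004% (w/v) methanolic DPPH. After 30 min at room temperature, absorbance was read at 517 nm against a blank. Percent inhibition was calculated from control (all reagents minus compound) and sample absorbances. Run in triplicate.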
In general terms: Loss of DPPH colour is used to gauge radical scavenging.

A short description of test [2]: Antioxidant activity assessed as hydrogen peroxide scavenging activity at 100 ug/ml relative to control.
Test [3] has as its system Radical scavenging activity. Put plainly: Antioxidant activity assessed as DPPH free radical scavenging activity at 100 ug/ml after 30 mins by spectrophotometric analysis relative to control. The method in brief:
as §1

Test [4] in a line: Antioxidant activity assessed as hydrogen peroxide scavenging activity at 75 ug/ml relative to control.
Test [5] in a line: Antioxidant activity assessed as nitric oxide scavenging activity at 75 ug/ml after 150 mins by Griess method relative to control. Put shortly: (§2)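 NO was generated from sodium nitroprusside (10 mM) in phosphate buffer saline (0.2 M, pH 7.4). Compounds were added at […] and incubated 150 min at 25 °C. Percent scavenging was calculated from control (all reagents minus compound) and sample absorbances. Run in triplicate.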

Test [6] is described as follows: Antioxidant activity assessed as nitric oxide scavenging activity at 100 ug/ml after 150 mins by Griess method relative to control. Put shortly: as §2
For orientation: The Griess reaction detects nitrite, a stable product of nitric oxide.

Test [7] relates to Radical scavenging activity. In words: Antioxidant activity assessed as DPPH free radical scavenging activity at 75 ug/ml after 30 mins by spectrophotometric analysis relative to control. The method in brief: as §1
For test [8], the system named is Radical scavenging activity. Put plainly: Antioxidant activity assessed as DPPH free radical scavenging activity after 30 mins by spectrophotometric analysis. Put shortly: as §1
Test [9] is described as follows: Antioxidant activity assessed as nitric oxide scavenging activity at 50 ug/ml after 150 mins by Griess method relative to control. Put shortly: as §2
Test [10] can be described thus: Antioxidant activity assessed as hydrogen peroxide scavenging activity at 50 ug/ml relative to control.

Consider `O=S(=O)(CC1=NCCS1)c1c(-c2ccc(Cl)cc2)noc1-c1ccc(Cl)cc1`, for which the inhibition result in test [1], in test [3] and in test [7] was “inactive” in each case. For the same compound, the result in [2], in test [4], in [5], in test [6], in test [9] and in test [10] was inactive. Also, the IC50 result in [8] was “Not Active”.

Take `O=S(=O)(CC1=NCCO1)C1C(c2ccccc2)=NOC1c1ccccc1` (stereo not given): the inhibition in test [1] was 49.4%; in test [3] it was 57.9%; in test [7], 55.2%. Also, the Activity amounted to 56.6% in test [2]; 53.3% in test [4]; 57.2% in test [5]; 62.8% in test [6]; 53.9% in [9]; 51.7% in [10]. Also, the IC50 in test [8] came to 86.31 µg/mL (≈ 233 µM).
